A selection: hits, their analogues and other compounds. The true share with any hit is near 2.5%.
NR2E3 ag-1 – activates human photoreceptor nuclear receptor NR2E3. AID 2300. GST-NR2E3/biotin-RetCOR TR-FRET, 1536-well. inhibition of corepressor binding, % at 4.78 µM. 320,000 tested, 0.12% active. Q9Y5X4;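 active = percent inhibition above the cutoff of mean plus 3 SD of all tested compounds, set per screening campaign, cut at about 20% in these data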
Target sequence (Q9Y5X4 whole entry, looked up): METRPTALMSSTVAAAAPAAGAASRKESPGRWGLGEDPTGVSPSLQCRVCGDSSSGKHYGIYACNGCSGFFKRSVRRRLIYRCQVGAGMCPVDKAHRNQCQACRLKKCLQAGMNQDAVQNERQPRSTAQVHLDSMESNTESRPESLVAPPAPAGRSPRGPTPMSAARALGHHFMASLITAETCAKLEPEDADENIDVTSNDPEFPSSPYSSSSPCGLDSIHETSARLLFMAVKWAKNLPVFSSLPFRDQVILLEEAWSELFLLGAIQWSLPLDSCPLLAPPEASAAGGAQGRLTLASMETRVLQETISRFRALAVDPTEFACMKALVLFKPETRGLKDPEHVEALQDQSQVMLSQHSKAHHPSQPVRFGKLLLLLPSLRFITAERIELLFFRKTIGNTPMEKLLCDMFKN
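Format: 1536-well format; test system: GST-NR2E3 and biotin-RetCOR proteins; read-out basis: percent inhibition of TR-FRET ratio; timing: 5 h incubation at 4 °C; detection: time-resolved FRET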
proKLK7 act – activates the human kallikrein-7 zymogen; activation, % at 7 µM; 370,000 tested, 0.9% active; purified proKLK7, EDANS-DABCYL substrate fluorescence; 100% is mature enzyme control, 0% vehicle; P49862;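 active = activation above the mean of all tested compounds plus 3 SD, computed per campaign excluding outliers beyond control limits, cut at about 13% in these data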
Target sequence (P49862 whole entry, looked up): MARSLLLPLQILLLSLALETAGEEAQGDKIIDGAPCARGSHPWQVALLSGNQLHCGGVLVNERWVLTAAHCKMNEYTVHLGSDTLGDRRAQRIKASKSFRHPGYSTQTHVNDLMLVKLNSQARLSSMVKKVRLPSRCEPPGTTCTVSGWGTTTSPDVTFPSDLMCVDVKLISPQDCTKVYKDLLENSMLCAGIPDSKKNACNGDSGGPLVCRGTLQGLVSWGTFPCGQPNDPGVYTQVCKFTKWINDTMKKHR
JMJD2C inh – human JMJD2C demethylase inhibition | Q9H3R0 | GST-JMJD2C(1-420) H3K9me3 demethylation, DELFIA europium | inhibition, % at 2.35 µM | 330,000 tested, 0.069% active;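 active = more than half of a compound's replicate wells show inhibition beyond 50%, single wells judged on their own value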;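 also: signal counts dimethyl H3K9 product captured on neutravidin plate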
ADAM17 inh – ADAM17 inhibition, QFRET primary screen; P78536; recombinant ADAM17, EDANS/DABCYL FRET peptide cleavage; 370,000 tested, 0.83% active; inhibition, % at 6.95 µM;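 active = inhibition above the mean of compounds lying between control limits plus 3 SD, set per campaign, cut at about 8.5% in these data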
NR2E3 ag-2 – activates human NR2E3 receptor; Q9Y5X4; CHO-S Gal4-NCOR/VP16-NR2E3 two-hybrid, luciferase; inhibition of corepressor binding, % at 3.98 µM; 360,000 tested, 0.35% active; AID 602229;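 active = inhibition above the mean of all tested compounds plus 3 SD, cut at about 70% in these data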;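 also: higher means lower luciferase signal from less NR2E3 corepressor binding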
ADAM10 inh – inhibits human ADAM10. O14672. recombinant ADAM10, EDANS/DABCYL FRET peptide cleavage, 3 h. inhibition, % at 7 µM. 370,000 tested, 0.62% active;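 active = inhibition above a per-campaign cutoff equal to the mean of compounds falling between control-based bounds plus 3 SD, cut at about 20% in these data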
ADAM10 confirm – confirmation of inhibitors of human ADAM10. shares compounds with ADAM10 inh. ADAM10 QFRET peptide cleavage, EDANS fluorescence. inhibition, % at 6.95 µM. 2,100 tested, 1% active;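 active = inhibition above about 20% chosen separately for each screening run, limit read from the data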
ADAM17 counter – inhibits human ADAM17 in ADAM10 exosite counter-screen; shares compounds with ADAM10 inh; ADAM17 QFRET peptide cleavage, EDANS fluorescence; inhibition, % at 6.95 µM; 2,100 tested, 0.5% active; AID 743214;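 active = mean triplicate inhibition above the solvent-only control wells' mean plus 3 SD, cut at about 12% in these data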
Large screens that a line does not name were inactive (follow-up assays come after a bar, where shown).

CCN(CC)c1ccc(NC(=O)CSc2nc3ccccc3c(=O)n2-c2ccc(C)cc2)cc1	ADAM10 inh 38 (no result: NR2E3 ag-1, JMJD2C inh, NR2E3 ag-2) | ADAM10 confirm inactive | ADAM17 counter inactive
C=CCn1c(SCC(=O)Nc2cc(C)on2)nnc1-c1ccncc1	none (no result: NR2E3 ag-1, JMJD2C inh)
CC(C(=O)NN)c1ccc([N+](=O)[O-])cc1 (stereo not drawn)	none
CN(C)CCNC(=O)c1ccc(Sc2ccc(Br)cc2)c([N+](=O)[O-])c1	none
CCOC(=O)Cc1csc(NC(=O)CSc2ncnc3c2cnn3-c2ccccc2Cl)n1	ADAM10 inh 26 (no result: NR2E3 ag-1) | ADAM10 confirm inactive | ADAM17 counter inactive
CCOc1ccc(-c2nnc(SCC(=O)NC(C)(C)C)nc2-c2ccc(OCC)c(OC)c2)cc1OC	ADAM10 inh 23 | ADAM10 confirm inactive | ADAM17 counter inactive
Cc1cccc(N2CCN(S(=O)(=O)c3ccc4c(c3)CC(=O)N4C)CC2)c1C	ADAM10 inh 21 | ADAM10 confirm inactive | ADAM17 counter inactive
CN(c1ccccc1)S(=O)(=O)c1ccc(NC(=O)c2ccc(F)cc2)cc1	ADAM10 inh 21 | ADAM10 confirm inactive | ADAM17 counter inactive
COc1ccc(C(=O)N2CC3(CC(c4cccc(NC(=O)COc5ccc(Cl)cc5)c4)=NO3)C[C@@H]2C(N)=O)cc1 (stereo partly drawn)	ADAM10 inh 23.0 | ADAM10 confirm inactive | ADAM17 counter inactive
COc1ccc(CCNC(=O)CN(c2cccc([N+](=O)[O-])c2)S(C)(=O)=O)cc1OC	none
Cc1ccc(C)c(OCCC(=O)OCC(=O)Nc2ccc(C)c(S(=O)(=O)N3CCCCC3)c2)c1	ADAM10 inh 27 | ADAM10 confirm inactive | ADAM17 counter inactive
Cc1cc(C(=O)N2CCN(c3ccc([N+](=O)[O-])cc3)CC2)n[nH]1	none
CCn1c(SCC(=O)Nc2ccc(-c3nc4ccc(C)cc4s3)cc2)nnc1-c1ccccc1	none (no result: proKLK7 act, ADAM17 inh, NR2E3 ag-2, ADAM10 inh)
OC(CN1CCN(c2ccccn2)CC1)Cn1c2ccc(Cl)cc2c2cc(Cl)ccc21 (stereo not drawn)	ADAM10 inh 22 | ADAM10 confirm inactive | ADAM17 counter inactive
CCC(C(=O)NC(CC(=O)O)c1ccc(Cl)cc1)c1ccccc1 (stereo not drawn)	none
Cc1ccc(S(=O)(=O)Nc2ccc(Cl)cc2)cc1NC(=O)c1cc2c(s1)CCCC2	ADAM17 inh 10, ADAM10 inh 24 | ADAM10 confirm inactive | ADAM17 counter inactive
C[C@@H]1CCCCO[C@H](CN(C)C(=O)Nc2ccc(F)cc2)[C@@H](C)CN([C@H](C)CO)C(=O)c2cc(NC(=O)c3ccccc3)ccc2O1	ADAM10 inh 23 (no result: NR2E3 ag-1, JMJD2C inh) | ADAM10 confirm inactive | ADAM17 counter inactive
CC(C)Oc1ccc(NC(=O)c2ccncc2)cc1	ADAM10 inh 78 | ADAM10 confirm inactive | ADAM17 counter inactive
Cc1ccc(-c2cc(C(=O)OC3CCOC3=O)c3ccccc3n2)c(C)c1 (stereo not drawn)	none
C[C@@H]1CN([C@@H](C)CO)C(=O)c2ccccc2-c2ccccc2CO[C@@H]1CN(C)Cc1ccc(Cl)c(Cl)c1	ADAM10 inh 22 (no result: NR2E3 ag-1, JMJD2C inh, NR2E3 ag-2) | ADAM10 confirm inactive | ADAM17 counter inactive
C=CCC[C@@H](Cc1ccc(F)cc1)C(=O)OC[C@H]1CCCN1C(=O)[C@@H](CC=C)CC(=O)N[C@H](CO)Cc1ccccc1	ADAM10 inh 21 (no result: NR2E3 ag-1) | ADAM10 confirm inactive | ADAM17 counter inactive
COc1ccc(CCn2c(-c3ccc(C(C)(C)C)cc3)n[nH]c2=S)cc1OC	ADAM10 inh 23.6 (no result: JMJD2C inh) | ADAM10 confirm inactive | ADAM17 counter inactive
COC(=O)[C@]12C[C@H](CC(=O)NCCc3ccccc3OC)C(=O)N(Cc3cccc4ccccc34)C1=C[C@H](COCc1ccccc1)O[C@@H]2C	none (no result: NR2E3 ag-1, JMJD2C inh, NR2E3 ag-2)
O=C(CSc1nc(=O)n(CCCN2CCOCC2)c2c1CCC2)Nc1ccccc1F	ADAM10 inh 80 | ADAM10 confirm inactive | ADAM17 counter inactive
CN(c1ccccc1)S(=O)(=O)c1cccc(NC(=O)CSc2nnc(N)s2)c1	none
CCOC(=O)[C@]12CCCCC/C=C\1N(Cc1ccc(OC)cc1)C(=O)[C@H]2CC(=O)NCc1ccccc1	none (no result: NR2E3 ag-1, JMJD2C inh, NR2E3 ag-2)
N#Cc1ccccc1NCCCN1CCC(C(O)(c2ccccc2)c2ccccc2)CC1	none (no result: NR2E3 ag-1, JMJD2C inh, NR2E3 ag-2)
COC(=O)[C@]12C[C@H](CC(=O)NCc3ccccc3)C(=O)N(Cc3ccc4c(c3)OCO4)C1=C[C@H](C(C)C)O[C@@H]2C1CC1	none (no result: NR2E3 ag-1, JMJD2C inh, NR2E3 ag-2)
O=C(CSc1nc2ccccc2c(=O)n1-c1ccc(F)cc1)Nc1ccc(Cl)c(S(=O)(=O)N2CCOCC2)c1	none
CCCCOCCCNC(=O)C[C@H]1C[C@@]2(C(=O)OC)C(=C[C@H](C(C)(C)C)O[C@@H]2C)N(Cc2cccc3ccccc23)C1=O	ADAM10 inh 21.2 (no result: NR2E3 ag-1, JMJD2C inh, NR2E3 ag-2) | ADAM10 confirm inactive | ADAM17 counter inactive
CC(C)(C)c1cc(CP(=O)(c2ccccc2)c2ccccc2)cc(C(C)(C)C)c1O	ADAM10 inh 24 | ADAM10 confirm inactive | ADAM17 counter inactive
Cc1cccc(NC(=O)/C=C/c2ccc([N+](=O)[O-])s2)c1	none
CC(C(=O)NC1CC1)c1ncc(C(F)(F)F)cc1Cl (stereo not drawn)	none
O=C(Nc1ccc2[nH]c(=S)sc2c1)c1ccccc1	none
COc1cc(OC)c(C2CC(=O)N3CN(c4ccccc4)CSC3=C2C#N)cc1OC (stereo not drawn)	ADAM10 inh 24 | ADAM10 confirm inactive | ADAM17 counter inactive
S=c1[nH]nc(CSc2nc3ccccc3s2)n1Cc1ccccc1	ADAM10 inh 21.9 | ADAM10 confirm inactive | ADAM17 counter inactive
COc1ccccc1NC(=O)CN(c1ccc(C23CC4CC(CC(C4)C2)C3)cc1)S(C)(=O)=O	ADAM10 inh 22 | ADAM10 confirm inactive | ADAM17 counter inactive
O=C(NCCNC(=O)c1cnccn1)c1ccc(Cl)cc1	none
O=C1c2ccccc2-c2onc3ccc(NCc4ccco4)c1c23	none (no result: proKLK7 act, ADAM17 inh, ADAM10 inh)
Clc1ccc([C@H]2OC[C@@]3(CNCc4ccc5c(c4)OCO5)CS[C@H](c4ccc(Cl)cc4)N23)cc1	none (no result: NR2E3 ag-1, proKLK7 act, JMJD2C inh, NR2E3 ag-2)
CCc1ccc([C@H]2[C@@H]3C(=O)C[C@@H]4C(=O)N(Cc5ccccc5)C(=O)[C@@H]4[C@@H]3CN2S(=O)(=O)c2ccc(C)cc2)cc1	ADAM10 inh 23 (no result: NR2E3 ag-1, JMJD2C inh) | ADAM10 confirm inactive | ADAM17 counter inactive
Cc1nn(C)cc1CNC(=O)Nc1ccc(Br)cc1Cl	ADAM10 inh 85.3 | ADAM10 confirm inactive | ADAM17 counter inactive
O=C(Nc1ccccc1)/C(=C\c1cccs1)NC(=O)c1ccccc1	none
COc1ccccc1CNS(=O)(=O)c1c(C(=O)N2CCCCC2)c(C)n(C)c1C	none
